Data reported in ChEMBL document CHEMBL4340521, “Subtle modifications to a thieno[2,3-d]pyrimidine scaffold yield negative allosteric modulators and agonists of the dopamine D2 receptor” (Eur J Med Chem, 2019).
Active and inactive are the calls of the source. No cut-off for these calls is given here.

What was measured:
D(2) dopamine receptor [1] = biological target: T1, D(2) dopamine receptor (Homo sapiens, UniProt P14416); test: (§1) Negative allosteric modulation of recombinant human D2L receptor expressed in Flp-In CHO cells assessed as inhibition of dopamine-induced reduction in forskolin stimulated cAMP accumulation by measuring equilibrium dissociation constant preincubated for 30 mins followed by forskolin stimulation and measured after 30 mins by BRET assay; assay type: functional, cell-based
D(2) dopamine receptor [2] = biological target: T1, D(2) dopamine receptor; test: as §1, with “intrinsic efficacy of the modulator” for “equilibrium dissociation constant”; assay type: functional, cell-based
D(2) dopamine receptor [3] = biological target: T1, D(2) dopamine receptor; test: as §1, with “modulation of dopamine efficacy” for “equilibrium dissociation constant”; assay type: functional, cell-based
D(2) dopamine receptor [4] = biological target: T1, D(2) dopamine receptor; test: as §1, with “constant up to 100 uM” for “constant”; assay type: functional, cell-based
D(2) dopamine receptor [5] = biological target: T1, D(2) dopamine receptor; test: as §1, with “net cooperativity factor” for “equilibrium dissociation constant”; assay type: functional, cell-based
CHO [6] = test: Modulation of dopamine-induced forskolin stimulated cAMP accumilation in hamster FlpIn CHO cells assessed as BRET signal at 100 uM preincubated for 30 mins followed by forskolin stimulation and measured after 30 mins by BRET assay relative to control; assay type: cell-based, Cricetinae; conditions: Cricetulus griseus, 0.5 h, read-out: Activity
In short: (§2)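 Wild-type FlpIn CHO cells lacking D2R, transfected with CAMYEL cAMP BRET biosensor. Compounds at 1-100 μM plus dopamine 10 μM added 30 min before stimulation, with or without 10 μM forskolin (final). Coelenterazine-h 5 μM final. BRET ratio 535/475 nm read 30 min after stimulation.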

CHO [7] = test: Modulation of dopamine-induced forskolin stimulated cAMP accumilation in hamster FlpIn CHO cells assessed as BRET signal preincubated for 30 mins followed by forskolin stimulation and measured after 30 mins by BRET assay relative to control; assay type: cell-based; conditions: cricetinae, 0.5 h; in short: as §2
D(2) dopamine receptor [8] = biological target: T1, D(2) dopamine receptor; test: Competitive antagonist activity at recombinant human D2L receptor expressed in Flp-In CHO cells assessed as inhibition of dopamine-induced reduction in forskolin stimulated cAMP accumulation preincubated for 30 mins followed by forskolin stimulation and measured after 30 mins by BRET assay; assay type: functional, cell-based; conditions: read-out: pA2 (converted)

T1 sequence (P14416 whole entry): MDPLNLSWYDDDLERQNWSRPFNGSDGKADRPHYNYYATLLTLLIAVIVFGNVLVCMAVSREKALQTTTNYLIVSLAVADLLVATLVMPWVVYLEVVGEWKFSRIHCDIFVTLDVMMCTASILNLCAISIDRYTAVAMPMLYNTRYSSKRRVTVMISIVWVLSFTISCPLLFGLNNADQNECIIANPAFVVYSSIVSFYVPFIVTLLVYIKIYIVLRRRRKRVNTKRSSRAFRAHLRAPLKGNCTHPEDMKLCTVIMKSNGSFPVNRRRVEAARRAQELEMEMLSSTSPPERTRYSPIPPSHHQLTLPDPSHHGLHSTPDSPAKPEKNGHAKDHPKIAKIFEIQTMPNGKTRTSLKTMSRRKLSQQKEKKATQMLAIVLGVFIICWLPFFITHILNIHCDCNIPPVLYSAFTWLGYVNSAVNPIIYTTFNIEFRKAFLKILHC

| pKb (D(2) dopamine receptor [1]) | log(activity) (D(2) dopamine receptor [2]) | Efficacy (D(2) dopamine receptor [3]) | log(activity) (D(2) dopamine receptor [3]) | Activity (D(2) dopamine receptor [4]) | Activity index (D(2) dopamine receptor [5]) | log(activity) (D(2) dopamine receptor [5]) | Kb (D(2) dopamine receptor [1]) [µM] | Intrinsic activity (D(2) dopamine receptor [2]) | Activity (CHO [7]) | Structure (SMILES) | activity at 100 µM (CHO [6]) [%] | Kb (D(2) dopamine receptor [8]) [µM] |
| --- | --- | --- | --- | --- | --- | --- | --- | --- | --- | --- | --- | --- |
| – | – | – | – | inactive | – | – | – | – | – | CCN(CC)c1ncnc2sc(C3CCCCC3)cc12 | – | – |
| 6.25 | -0.72 | 0.22 | -0.65 | – | – | – | 0.57 | 0.19 | – | c1nc(NC2CCC2)c2c3c(sc2n1)CCCC3 | – | – |
| 5.4 | 0 | 0.26 | -0.58 | – | – | – | 3.98 | – | – | c1nc(NC2CCC2)c2c3c(sc2n1)CCCCCC3 | – | – |
| 5.53 | 0 | 0.05 | -1.3 | – | – | – | 2.96 | – | – | c1nc(NC2CC2)c2c3c(sc2n1)CCCCC3 | – | – |
| 5.53 | 0 | 0.03 | -1.55 | – | – | – | 2.92 | – | – | c1nc(NC2CCC2)c2c(C3CCCCC3)csc2n1 | – | – |
| 6.05 | 0 | 0.03 | -1.48 | – | – | – | 0.88 | – | – | c1nc(NC2CC2)c2c3c(sc2n1)CCCC3 | – | – |
| – | – | – | – | inactive | – | – | – | – | – | c1nc(NC2CCCCC2)c2c3c(sc2n1)CCCC3 | – | – |
| 4.93 | 0 | 0.09 | -1.04 | – | – | – | 11.6 | – | – | c1nc(NC2CC2)c2c(C3CCCCC3)csc2n1 | – | – |
| – | – | – | – | inactive | – | – | – | – | – | c1nc(NC2CCC2)c2cc(C3CCCCC3)sc2n1 | – | – |
| 3.99 | 0 | – | 0 | – | 0.57 | -0.25 | – | – | – | c1nc(NC2CCC2)c2c3c(sc2n1)CCC3 | – | – |
| – | – | – | – | inactive | – | – | – | – | – | c1nc(NC2CC2)c2cc(C3CCCCC3)sc2n1 | – | – |
| 6.27 | 0 | 0.1 | -1 | – | – | – | 0.53 | – | – | c1nc(NC2CC2)c2c3c(sc2n1)CCCCCC3 | – | – |
| 5.22 | -0.13 | 0.28 | -0.55 | – | – | – | 6.01 | 0.75 | – | c1nc(NC2CC2)c2c3c(sc2n1)CCC3 | – | – |
| 6.04 | 0 | 0.06 | -1.22 | – | – | – | 0.91 | – | – | c1nc(NC2CCC2)c2c3c(sc2n1)CCCCC3 | – | – |

The next lines start with the compound.

| Structure (SMILES) | pKb (D(2) dopamine receptor [1]) | log(activity) (D(2) dopamine receptor [2]) | Efficacy (D(2) dopamine receptor [3]) | log(activity) (D(2) dopamine receptor [3]) | Activity (D(2) dopamine receptor [4]) | Activity index (D(2) dopamine receptor [5]) | log(activity) (D(2) dopamine receptor [5]) | Kb (D(2) dopamine receptor [1]) [µM] | Intrinsic activity (D(2) dopamine receptor [2]) | Activity (CHO [7]) | activity at 100 µM (CHO [6]) [%] | Kb (D(2) dopamine receptor [8]) [µM] |
| --- | --- | --- | --- | --- | --- | --- | --- | --- | --- | --- | --- | --- |
| CCN(CC)c1ncnc2sccc12 | 5.31 | 0 | 0.13 | -0.89 | – | – | – | – | – | – | – | – |
| CCN(CC)c1ncnc2scc(C3CCCCC3)c12 | – | – | – | – | inactive | – | – | – | – | – | – | – |
| c1nc(N2CCOCC2)c2c3c(sc2n1)CCCC3 | 3.9 | 0 | – | 0 | – | 1.66 | -0.22 | – | – | – | – | – |
| Cc1sc2ncnc(NC3CC3)c2c1C | – | – | – | – | inactive | – | – | – | – | – | – | – |
| CCN(CC)c1ncnc2sc3c(c12)CCC3 | 6.13 | 0 | 0.14 | -0.85 | – | – | – | 0.74 | – | – | – | – |
| Cc1sc2ncnc(NC3CCC3)c2c1C | 5.54 | – | 0.13 | -0.9 | – | – | – | 2.88 | – | – | – | – |
| c1ccc(-c2cc3c(NC4CCC4)ncnc3s2)cc1 | 5.35 | 0 | – | 0 | – | 0.28 | -0.55 | 4.5 | – | – | – | – |
| CCN(CC)c1ncnc2sc3c(c12)CCCC3 | 5.72 | 0 | – | -3 | – | – | -3 | – | – | – | – | – |
| CCN(CC)c1ncnc2sc3c(c12)CCCCCC3 | 4.84 | 0 | – | -3 | – | – | – | 14.5 | – | – | 28 | – |
| CCN(CC)c1ncnc2sc3c(c12)CCCCC3 | – | – | – | – | inactive | – | – | – | – | – | – | – |
| c1nc(N2CCCCC2)c2c3c(sc2n1)CCCC3 | 4.23 | 0 | – | 0 | – | – | – | 59.3 | – | Dose-dependent effect | 26 | – |
| c1ccc(-c2cc3c(NC4CC4)ncnc3s2)cc1 | 5.92 | -0.22 | 0.43 | -0.37 | – | – | – | 6.35 | 0.6 | – | – | – |
| CCN(CC)c1ncnc2scc(-c3ccccc3)c12 | 4.22 | -3 | – | 0 | – | 0.27 | -0.57 | 60 | – | – | – | – |
| CCN(CC)c1ncnc2sc(-c3ccccc3)cc12 | 6.04 | 0 | – | -3 | – | – | – | 0.9 | – | – | – | – |
| CC(C)(C)Nc1ncnc2sc3c(c12)CCCC3 | 4.03 | 0 | – | 0 | – | 0.91 | -0.04 | 92.5 | – | – | – | – |
| c1ccc(-c2csc3ncnc(NC4CCC4)c23)cc1 | 3.89 | -3 | – | 0 | – | 0.39 | -0.41 | – | – | – | – | – |
| c1nc(N2CCNCC2)c2c3c(sc2n1)CCCC3 | 4.7 | -3 | – | 0 | – | – | – | 20 | – | – | – | 21.4 |
| c1ccc(-c2csc3ncnc(NC4CC4)c23)cc1 | 5.72 | -3 | – | 0 | – | 0.32 | -0.47 | 1.93 | – | – | – | – |
| c1nc(NC2CCC2)c2ccsc2n1 | 5.13 | 0 | – | 0 | – | 0.48 | -0.32 | 7.38 | – | – | – | – |
| c1nc(NCC2CC2)c2c3c(sc2n1)CCCC3 | 5.92 | -0.06 | 0.29 | -0.54 | – | – | – | 1.19 | 0.86 | – | – | – |
| c1ccc(Nc2ncnc3sc4c(c23)CCCC4)cc1 | – | – | – | – | inactive | – | – | – | – | – | – | – |
| c1nc(NC2CC2)c2ccsc2n1 | 4.67 | -3 | – | 0 | – | 0.22 | -0.65 | 21.4 | – | – | – | – |
| CCN(CC)c1ncnc2sc(C)c(C)c12 | 4.71 | 0 | – | 0 | – | 0.24 | -0.61 | 19.5 | – | – | – | – |
| c1nc(N2CCCC2)c2c3c(sc2n1)CCCC3 | 5.37 | 0 | 0.17 | -0.76 | – | – | – | 4.23 | – | – | – | – |
